Experimental data reported in ChEMBL document CHEMBL3808362, “Affinity-Guided Design of Caveolin-1 Ligands for Deoligomerization” (J Med Chem, 2016).
One block for each molecule: values may come before it. Active and inactive are the calls of the source. No cut-off for these calls is given here. Peptide text beside a SMILES is read from it.

Assays:
[1] = molecular target: T1, Caveolin-1 (Homo sapiens) (UniProt Q03135); assay: Inhibition of oligomerization of human soluble full length variant CAV by dynamic light scattering analysis
T1 sequence (whole entry): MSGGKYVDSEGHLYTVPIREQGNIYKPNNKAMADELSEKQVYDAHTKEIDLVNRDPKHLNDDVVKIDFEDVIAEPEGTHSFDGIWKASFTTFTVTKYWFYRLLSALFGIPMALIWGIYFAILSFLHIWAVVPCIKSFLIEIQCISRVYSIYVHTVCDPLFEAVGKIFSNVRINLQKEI
Outline: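 CAV(FLV) oligomers were incubated with varied peptide concentrations. Dose dependence was followed by dynamic light scattering as the diameter of separate oligomeric peaks.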

[2] = molecular target: T1, Caveolin-1 (Homo sapiens); assay: Inhibition of oligomerization of human soluble full length variant CAV at 10 uM by dynamic light scattering analysis in presence of TCEP
Outline: (§1)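 Soluble full-length CAV variant (CAV(FLV)) forms oligomers spontaneously. These were incubated with peptide, and particle size was measured by dynamic light scattering as average diameter and polydispersity. For line 7, incubation was under reducing conditions to disrupt the peptide's disulfide dimerization.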

Albumin = Albumin (Bos taurus, UniProt P02769); assay: Binding affinity to rhodamine-labeled bovine serum albumin by SPOT screening assay; type: ADME; settings: cattle, isolated protein
Outline: (§2)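 Peptides synthesized on cellulose SPOT arrays with a double β-Ala linker, screened in duplicate sheets against rhodamine-labeled protein. Sheets were washed and blocked, and SPOT fluorescence was quantified as relative apparent binding. Signal from blank linker-only SPOTs was subtracted on each sheet.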

Gallus gallus = species on record: Gallus gallus; assay: Binding affinity to rhodamine-labeled hen egg white lysozyme by SPOT screening assay; outline: as §2
Homo sapiens = species on record: Homo sapiens; assay: Binding affinity to rhodamine-labeled casein (unknown origin) by SPOT screening assay; outline: as §2
[3] = molecular target: T1, Caveolin-1 (Homo sapiens); assay: Binding affinity to rhodamine-labeled human CAV (1 to 104 residues) expressed in Escherichia coli BL21-DE3 by SPOT screening assay; outline: as §2
[4] = molecular target: T1, Caveolin-1 (Homo sapiens); assay: Inhibition of oligomerization of human soluble full length variant CAV at 10 uM by dynamic light scattering analysis; outline: as §1
Caveolin-1 = molecular target: T2, Caveolin-1 (Homo sapiens, UniProt Q03135); assay: Binding affinity to human CAV (1 to 104 residues) expressed in Escherichia coli BL21-DE3 by isothermal titration calorimetric analysis
T2 sequence (Q03135 whole entry): T1 sequence (whole entry)

Chain of Albumin (P02769 whole entry): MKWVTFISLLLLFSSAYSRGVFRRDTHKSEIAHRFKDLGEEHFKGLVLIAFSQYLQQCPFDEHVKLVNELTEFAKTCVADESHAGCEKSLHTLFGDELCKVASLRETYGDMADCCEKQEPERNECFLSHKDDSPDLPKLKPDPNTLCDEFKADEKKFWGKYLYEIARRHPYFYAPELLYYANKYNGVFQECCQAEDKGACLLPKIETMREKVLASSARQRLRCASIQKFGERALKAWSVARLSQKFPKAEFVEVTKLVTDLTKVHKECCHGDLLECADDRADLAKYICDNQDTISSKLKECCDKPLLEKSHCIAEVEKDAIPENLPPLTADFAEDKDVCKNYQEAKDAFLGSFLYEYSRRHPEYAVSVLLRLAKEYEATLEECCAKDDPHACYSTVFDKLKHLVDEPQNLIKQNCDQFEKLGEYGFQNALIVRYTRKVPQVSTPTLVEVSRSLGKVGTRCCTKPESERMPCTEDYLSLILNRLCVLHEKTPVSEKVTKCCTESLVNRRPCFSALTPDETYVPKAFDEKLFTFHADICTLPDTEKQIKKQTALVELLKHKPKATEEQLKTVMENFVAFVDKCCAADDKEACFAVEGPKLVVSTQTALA

inhibition [1]: Dose-dependent effect
inhibition [2]: inactive
Activity (Albumin): Not Active
Activity (Gallus gallus): inactive
Activity (Homo sapiens): inactive
Activity [3]: Active
inhibition [4]: Active
SMILES: CSCC[C@H](NC(=O)[C@H](Cc1c[nH]c2ccccc12)NC(=O)[C@H](CO)NC(=O)[C@@H](N)CS)C(=O)N[C@@H](CCCNC(=N)N)C(=O)N[C@@H](CC(C)C)C(=O)N[C@@H](CCCCN)C(=O)O (H-CSWMRLK-OH)

Activity [3]: Active
SMILES: CSCC[C@H](NC(=O)[C@H](CO)NC(=O)CNC(=O)[C@H](Cc1c[nH]c2ccccc12)NC(=O)[C@H](CCCNC(=N)N)NC(=O)[C@H](CCC(=O)O)NC(=O)[C@H](CC(C)C)NC(=O)[C@H](CCC(=O)O)NC(=O)[C@H](CCSC)NC(=O)[C@H](CC(C)C)NC(=O)[C@@H](N)CCC(=O)O)C(=O)N[C@@H](CC(C)C)C(=O)N[C@@H](CCCCN)C(=O)N[C@@H](CS)C(=O)N[C@@H](Cc1ccccc1)C(=O)O (H-ELMELERWGSMLKCF-OH)

Activity [3]: Active
SMILES: CSCC[C@H](NC(=O)[C@H](CO)NC(=O)CNC(=O)[C@H](Cc1c[nH]c2ccccc12)NC(=O)[C@@H](N)CCCNC(=N)N)C(=O)N[C@@H](CC(C)C)C(=O)N[C@@H](CCCCN)C(=O)N[C@@H](CS)C(=O)N[C@@H](Cc1ccccc1)C(=O)O (H-RWGSMLKCF-OH)

Kd (Caveolin-1): ≤ 155 nM
SMILES: CC[C@H](C)[C@H](NC(=O)[C@H](CC(C)C)NC(=O)[C@H](CO)NC(=O)[C@H](Cc1cnc[nH]1)NC(=O)[C@@H](NC(=O)[C@H](CC(C)C)NC(=O)[C@H](CO)NC(=O)[C@@H](NC(=O)[C@@H](N)Cc1ccc(O)cc1)[C@@H](C)O)[C@@H](C)CC)C(=O)N[C@@H](CCC(=O)O)C(=O)N[C@@H](CCC(=O)O)C(=O)N[C@@H](CO)C(=O)N[C@@H](CCC(N)=O)C(=O)N[C@@H](CC(N)=O)C(=O)N[C@@H](CCC(N)=O)C(=O)N[C@@H](CCC(N)=O)C(=O)N[C@@H](CCC(=O)O)C(=O)N[C@@H](CCCCN)C(=O)N[C@@H](CCC(N)=O)C(=O)N[C@@H](CCC(=O)O)C(=O)N[C@@H](CCCCN)C(=O)N[C@@H](CCC(=O)O)C(=O)N[C@@H](CC(C)C)C(=O)N[C@@H](CCSC)C(=O)N[C@@H](CCC(=O)O)C(=O)N[C@@H](CC(C)C)C(=O)N[C@@H](CCC(=O)O)C(=O)N[C@@H](CCCNC(=N)N)C(=O)N[C@@H](Cc1c[nH]c2ccccc12)C(=O)NCC(=O)N[C@@H](CO)C(=O)N[C@@H](CCSC)C(=O)N[C@@H](CC(C)C)C(=O)N[C@@H](CCCCN)C(=O)N[C@@H](CS)C(=O)N[C@@H](Cc1ccccc1)C(=O)O (H-YTSLIHSLIEESQNQQEKQEKELMELERWGSMLKCF-OH)
